In ChEMBL document CHEMBL3098124, “Design, synthesis and anti-Alzheimer properties of dimethylaminomethyl-substituted curcumin derivatives” (Bioorg Med Chem Lett, 2014):

Tests used:
[1] = molecular target: Amyloid-beta precursor protein (Homo sapiens) (UniProt P05067); assay: Inhibition of amyloid beta-42 self-aggregation (unknown origin) after 1 hr by ThT fluorescence assay
Summary of the method: (§1)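 Aβ42 self-aggregation read by Thioflavin T fluorescence. Test concentrations were 5, 50 and 100 µM. Each result is the mean of 3 measurements ± SEM. Statistics by one-way ANOVA with Tukey's multiple comparison test against Aβ alone.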

[2] = molecular target: Amyloid-beta precursor protein (Homo sapiens) (UniProt P05067); assay: Inhibition of amyloid beta-42 self-aggregation (unknown origin) at 100 uM after 1 hr by ThT fluorescence assay relative to control; summary of the method: as §1
[3] = molecular target: Amyloid-beta precursor protein (Homo sapiens) (UniProt P05067); assay: Inhibition of amyloid beta-42 self-aggregation (unknown origin) at 50 uM after 1 hr by ThT fluorescence assay relative to control; summary of the method: as §1
[4] = Antioxidant activity assessed as galvinoxyl free radical scavenging activity after 19 hrs; type: functional
Summary of the method: (§2)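 In vitro scavenging of DPPH or galvinoxyl radicals by a literature method. IC50 reported in µM as mean ± S.E.M.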

[5] = system: Radical scavenging activity; assay: Antioxidant activity assessed as DPPH free radical scavenging activity after 4 hrs; type: functional; summary of the method: as §2
[6] = Aqueous solubility of the compound; type: physicochemical
[7] = n-octanol-water partition coefficient, log P of the compound by HPLC analysis; type: physicochemical
Summary of the method: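 Experimental logP determined in an octanol–water system for two representative compounds. All other values were calculated in silico.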

[8] = Chemical stability of the compound in PBS at pH 7.4 at […] measured up to 120 mins by absorption spectroscopic analysis in absence of 0.1% FBS; type: physicochemical; conditions: buffer, pH 7.4, 2 h
Summary of the method: (§3)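 Visible absorption at 410 nm tracked over time in phosphate-buffered solution, pH 7.4, under daylight. FBS was 0.1% for line 5 and absent for line 4. Stability expressed as A/A0, with A0 the absorbance at 0 min.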

[9] = Chemical stability of the compound in PBS at pH 7.4 at […] measured up to 120 mins by absorption spectroscopic analysis in presence of 0.1% FBS; type: physicochemical; conditions: buffer, pH 7.4, 2 h; summary of the method: as §3

Amyloid-beta precursor protein (Homo sapiens), sequence (P05067 whole entry): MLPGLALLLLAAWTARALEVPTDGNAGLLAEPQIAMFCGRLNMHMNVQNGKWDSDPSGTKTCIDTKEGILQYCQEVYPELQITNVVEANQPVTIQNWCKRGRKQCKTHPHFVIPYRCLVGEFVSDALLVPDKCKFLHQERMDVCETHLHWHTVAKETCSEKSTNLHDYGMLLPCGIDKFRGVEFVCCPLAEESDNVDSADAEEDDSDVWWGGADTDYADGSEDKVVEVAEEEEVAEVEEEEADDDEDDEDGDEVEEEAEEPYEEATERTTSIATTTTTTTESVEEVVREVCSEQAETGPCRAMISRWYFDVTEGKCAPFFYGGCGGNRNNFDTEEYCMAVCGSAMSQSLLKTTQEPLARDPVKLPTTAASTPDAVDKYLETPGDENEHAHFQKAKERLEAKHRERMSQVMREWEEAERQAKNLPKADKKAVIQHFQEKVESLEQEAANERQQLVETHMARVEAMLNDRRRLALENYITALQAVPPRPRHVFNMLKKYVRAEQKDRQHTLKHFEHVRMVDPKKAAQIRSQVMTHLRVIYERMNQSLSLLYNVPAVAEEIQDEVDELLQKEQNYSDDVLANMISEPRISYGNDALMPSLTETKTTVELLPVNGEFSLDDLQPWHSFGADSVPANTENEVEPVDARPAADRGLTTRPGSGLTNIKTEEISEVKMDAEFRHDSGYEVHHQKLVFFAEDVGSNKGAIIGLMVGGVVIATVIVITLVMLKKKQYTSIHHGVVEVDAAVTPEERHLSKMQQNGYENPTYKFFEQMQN

| IC50 [4] [µM] | IC50 [5] [µM] | further results | Compound |
| --- | --- | --- | --- |
| – | – | inhibition [1]: Dose-dependent effect; inhibition [2]: 32%; inhibition [3]: 28% | CN(C)Cc1cc(/C=C/C(=O)/C=C(O)/C=C/c2ccc(O)c(CN(C)C)c2)ccc1O [listing 1 of 2 here] |
| 41.1 | 11.1 | – | CN(C)Cc1cc(/C=C/C(=O)/C=C(O)/C=C/c2ccc(Cl)cc2)ccc1O |
| 11.9 | 15.1 | – | COc1ccc(/C=C/C(O)=C/C(=O)/C=C/c2ccc(O)c(CN(C)C)c2)cc1 |
| – | – | solubility [6]: 16700 µg/mL | CN(C)Cc1cc(/C=C/C(=O)/C=C(O)/C=C/c2ccc(O)c(CN(C)C)c2)ccc1O.Cl.Cl |
| 7.6 | 1.5 | – | CN(C)Cc1cc(/C=C/C(=O)/C=C(O)/C=C/c2ccc(O)cc2)ccc1O |
| – | – | solubility [6]: 1200 µg/mL | COc1cc(/C=C/C(O)=C/C(=O)/C=C/c2ccc(O)c(CN(C)C)c2)ccc1O.Cl |
| 4.9 | 1.6 | logP [7]: 3.48; Stability [8]: Stable; Stability [9]: Stable | CN(C)Cc1cc(/C=C/C(=O)/C=C(O)/C=C/c2ccc(O)c(CN(C)C)c2)ccc1O [listing 2 of 2 here] |
| – | – | inhibition [1]: Dose-dependent effect; inhibition [2]: 29%; inhibition [3]: 24% | COc1cc(/C=C/C(=O)CC(=O)/C=C/c2ccc(O)c(OC)c2)ccc1O |
| 27.4 | 29.9 | – | COc1ccc(/C=C/C(O)=C/C(=O)/C=C/c2ccc(O)c(CN(C)C)c2)cc1OC |
| – | – | logP [7]: 3.65 | COc1cc(/C=C/C(O)=C/C(=O)/C=C/c2ccc(O)c(CN(C)C)c2)ccc1O |
| 6.9 | 4 | – | CN(C)Cc1cc(/C=C/C(=O)/C=C(O)/C=C/c2cccc(O)c2)ccc1O |
| 22.3 | 24.1 | – | CN(C)Cc1cc(/C=C/C(=O)/C=C(O)/C=C/c2ccc(F)cc2)ccc1O |
| 22 | 18.7 | – | Cc1ccc(/C=C/C(O)=C/C(=O)/C=C/c2ccc(O)c(CN(C)C)c2)cc1 |
